# Test results reported in ChEMBL document CHEMBL1122360, “Inhibitors of gastric acid secretion: antisecretory 2-pyridylurea derivatives” (1983).
# Tests used:
# Canis familiaris [1] = experiment: Acid concentration of histamine stimulated inhibition of gastric secretion when administered perorally in dogs; format: functional; conditions: Canis lupus familiaris, Stomach, po
# How it was run: (§1)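 Unanesthetized female beagle dogs with chronic gastric fistula; compound in 50 mL 1% aqueous methylcellulose given into stomach via fistula cannula 60 min before stimulant (gastrin tetrapeptide 64 μg/kg sc, or histamine dihydrochloride 64 μg base/kg sc). Output drained by gravity, three 30-min periods; volume measured, acid concentration titrated to pH 7 with 0.01 N NaOH, output = volume × concentration. Percent change vs placebo trial in same dog.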
# Canis familiaris [2] = experiment: Volume of histamine stimulated inhibition of gastric secretion when administered perorally in dogs; format: functional; conditions: Canis lupus familiaris, Stomach, po; how it was run: as §1
# Canis familiaris [3] = experiment: Acid concentration of gastrin tetrapeptide stimulated inhibition of gastric secretion when administered perorally in dogs; format: functional; conditions: Canis lupus familiaris, Stomach, po; how it was run: as §1
# Canis familiaris [4] = experiment: Volume of gastrin tetrapeptide stimulated inhibition of gastric secretion when administered perorally in dogs; format: functional; conditions: Canis lupus familiaris, Stomach, po; how it was run: as §1
# Canis familiaris [5] = experiment: Acid output of gastrin tetrapeptide stimulated inhibition of gastric secretion when administered perorally in dogs; format: functional; conditions: Canis lupus familiaris, Stomach, po; how it was run: as §1
# Canis familiaris [6] = experiment: Acid output of histamine stimulated inhibition of gastric secretion when administered perorally in dogs; format: functional; conditions: Canis lupus familiaris, Stomach, po; how it was run: as §1
# Canis familiaris [7] = experiment: Inhibition of gastric acid secretion at 20 mg/kg oral administration to dogs; format: functional; conditions: Canis lupus familiaris, Stomach
# How it was run: (§2)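 Unanesthetized female beagle dogs with chronic gastric fistula; compound in 50 mL aqueous 1% methylcellulose delivered into stomach via fistula cannula 60 min before gastrin tetrapeptide (64 μg/kg sc, maximal secretory dose). Gastric output drained by gravity over three 30-min periods; acid concentration by titration to pH 7 with 0.01 N NaOH; percent decrease in acid concentration versus placebo trial in same animal; dose as base weight.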
# Canis familiaris [8] = experiment: Inhibition of gastric acid secretion at 40 mg/kg oral administration to dogs; format: functional; conditions: Canis lupus familiaris, Stomach; how it was run: as §2
# Canis familiaris [9] = experiment: Inhibition of gastric acid secretion at 10 mg/kg oral administration to dogs; format: functional; conditions: Canis lupus familiaris, Stomach; how it was run: as §2
# Canis familiaris [10] = experiment: Inhibition of gastric acid secretion at 40 mg/kg oral administration to dogs; Compound is CNS (central nervous system) effective; format: functional, organism-based; parameters: dose 40 mg/kg; conditions: Canis lupus familiaris, Stomach; how it was run: as §2
compound,measurement,setting,value
CN/C(=N\CCSCc1nc[nH]c1C)NC#N [CIMETIDINE],ED50,Canis familiaris [1],5 mg/kg
same,ED50,Canis familiaris [2],3.5 mg/kg
same,ED50,Canis familiaris [3],6.4 mg/kg
same,ED50,Canis familiaris [4],3.9 mg/kg
same,ED50,Canis familiaris [5],3.6 mg/kg
same,ED50,Canis familiaris [6],2.6 mg/kg
Cc1cc(C)nc(N(CCCCN(C(C)C)C(C)C)C(=O)N(C)C)c1,inhibition in vivo at 20 mg/kg,Canis familiaris [7],5%
same,inhibition in vivo at 40 mg/kg,Canis familiaris [8],3%
Cc1cc(C)nc(N(CCN(C)C)C(=O)N(C)C)c1,inhibition in vivo at 20 mg/kg,Canis familiaris [7],58%
same,inhibition in vivo at 10 mg/kg,Canis familiaris [9],14%
same,inhibition in vivo at 40 mg/kg,Canis familiaris [8],58%
CC(C)N(CCN(C(=O)N(C)C)c1ccccn1)C(C)C,inhibition in vivo at 20 mg/kg,Canis familiaris [7],17%
same,inhibition in vivo at 40 mg/kg,Canis familiaris [8],82%
Cc1cc(N(CCN(C(C)C)C(C)C)C(=O)N(C)C)nc(C)c1Cl,inhibition in vivo at 20 mg/kg,Canis familiaris [7],95%
same,inhibition in vivo at 10 mg/kg,Canis familiaris [9],62%
Cc1cc(Cl)nc(N(CCN(C(C)C)C(C)C)C(=O)N(C)C)c1,inhibition in vivo at 20 mg/kg,Canis familiaris [7],71%
same,inhibition in vivo at 10 mg/kg,Canis familiaris [9],52%
CCCN(CCC)CCN(C(=O)N(C)C)c1cc(C)cc(C)n1,inhibition in vivo at 20 mg/kg,Canis familiaris [7],22%
same,inhibition in vivo at 40 mg/kg,Canis familiaris [8],93%
CC(C)N(CCN(C(=O)N(C)C)c1ccc(Cl)cn1)C(C)C,inhibition in vivo at 20 mg/kg,Canis familiaris [7],63%
same,inhibition in vivo at 10 mg/kg,Canis familiaris [9],44%
Cc1cc(C)nc(N(CCNC(C)C)C(=O)N(C)C)c1,inhibition in vivo at 20 mg/kg,Canis familiaris [7],33%
same,inhibition in vivo at 40 mg/kg,Canis familiaris [8],42%
Cc1ccc(N(CCN(C(C)C)C(C)C)C(=O)N(C)C)nc1,inhibition in vivo at 20 mg/kg,Canis familiaris [7],19%
same,inhibition in vivo at 40 mg/kg,Canis familiaris [8],33%
Cc1ccnc(N(CCN(C(C)C)C(C)C)C(=O)N(C)C)c1,inhibition in vivo at 20 mg/kg,Canis familiaris [7],95%
same,inhibition in vivo at 10 mg/kg,Canis familiaris [9],79%
CC(C)N(CCN(C(=O)N(C)C)c1cccc(Cl)n1)C(C)C,inhibition in vivo at 20 mg/kg,Canis familiaris [7],78%
Cc1cc(C)nc(N(CCN(C(C)C)C(C)C)C(N)=O)c1,inhibition in vivo at 20 mg/kg,Canis familiaris [7],18%
same,inhibition,Canis familiaris [10],CNS effect
CNC(=O)N(CCN(C(C)C)C(C)C)c1cc(C)cc(C)n1,inhibition in vivo at 20 mg/kg,Canis familiaris [7],44%
same,inhibition,Canis familiaris [10],CNS effect
Cc1cccc(N(CCN(C(C)C)C(C)C)C(=O)N(C)C)n1,inhibition in vivo at 20 mg/kg,Canis familiaris [7],87%
same,inhibition in vivo at 10 mg/kg,Canis familiaris [9],54%
CNCCN(C(=O)N(C)C)c1cc(C)cc(C)n1,inhibition in vivo at 40 mg/kg,Canis familiaris [8],20%
COc1ccnc(N(CCN(C(C)C)C(C)C)C(=O)N(C)C)c1,inhibition in vivo at 20 mg/kg,Canis familiaris [7],84%
same,inhibition in vivo at 10 mg/kg,Canis familiaris [9],64%
Cc1cc(C)nc(N(CCN(C(C)C)C(C)C)C(=O)N(C)C)c1.Cl,inhibition in vivo at 20 mg/kg,Canis familiaris [7],100%
same,ED50,Canis familiaris [1],9.6 mg/kg
same,ED50,Canis familiaris [2],12.6 mg/kg
same,inhibition in vivo at 10 mg/kg,Canis familiaris [9],70%
same,ED50,Canis familiaris [3],6.8 mg/kg
same,ED50,Canis familiaris [4],3.8 mg/kg
same,ED50,Canis familiaris [5],3.3 mg/kg
same,ED50,Canis familiaris [6],5.1 mg/kg
Cc1cc(C)nc(N(CCCN(C(C)C)C(C)C)C(=O)N(C)C)c1,inhibition in vivo at 20 mg/kg,Canis familiaris [7],0%
same,inhibition in vivo at 40 mg/kg,Canis familiaris [8],35%
